From ChEMBL document CHEMBL1275442, “Pharmacokinetics and tissue distribution of anidulafungin in rats” (Antimicrob Agents Chemother, 2008)

Assays:
Assay type in all cases: ADME, organism-based
[1] = tested on: Kidney; assay: Drug level in Long Evans rat kidney assessed as low disposition of radioactivity per gram of tissue at 5 mg/kg, iv administered as single bolus dose measured 0.5 hrs postdose by autoradiography; set-up: dose 5 mg/kg, route intravenous; details: in vivo
Procedure, shortened: (§1)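 Male pigmented Long Evans (HsdBlu:LE) rats, 7.5 weeks old, 202 to 217 g, single iv [¹⁴C]anidulafungin; one rat per sampling time. Euthanized by isoflurane and cardiac-puncture exsanguination. Sagittal whole-body sections quantified by phosphorimaging autoradiography, single samples corrected for section thickness across multiple sections per tissue. Concentrations (μg eq/g drug-derived radioactivity) interpolated from least-squares standard curves per scan.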

[2] = tested on: Lung; assay: Drug level in Long Evans rat lung assessed as radioactivity per gram of tissue at 5 mg/kg, iv administered as single bolus dose measured 0.5 hrs postdose by autoradiography; set-up: dose 5 mg/kg, route intravenous; details: in vivo; procedure, shortened: as §1
[3] = tested on: Lung; assay: Half life in F344 rat lung assessed as total compound-derived radioactivity at 5 mg/kg, iv administered as single bolus dose […]; set-up: dose 5 mg/kg, route intravenous; details: in vivo
Procedure, shortened: (§2)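 Male F344 rats, 10 to 11 weeks old and 223.6 to 243.8 g, got one iv dose of [14C]anidulafungin at 5 mg/kg over about 5 min. Blood, CSF, kidney, liver, lung, quadriceps, spleen and skin were sampled predose and at 0.083 to 72 h, 3 rats per time. Total radioactivity (parent plus metabolites) was measured by liquid scintillation counting. Parameters were noncompartmental, from a composite mean profile.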

[4] = tested on: Zone of skin; assay: AUC (0 to infinity) in F344 rat skin assessed as total compound-derived radioactivity per gram of tissue at 5 mg/kg, iv administered as single bolus dose […]; set-up: time infinity, dose 5 mg/kg, route intravenous; details: in vivo
Procedure, shortened: (§3)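 Same F344 study: single 5 mg/kg IV [¹⁴C]anidulafungin given over about 5 min. Total drug-derived radioactivity (parent plus metabolites) counted by liquid scintillation, in […]. Noncompartmental analysis of the composite mean profile.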

[5] = tested on: Lung; assay: AUC (0 to infinity) in F344 rat lung assessed as total compound-derived radioactivity per gram of tissue at 5 mg/kg, iv administered as single bolus dose […]; set-up: dose 5 mg/kg, route intravenous, time infinity; details: in vivo; procedure, shortened: as §3
[6] = tested on: Blood; assay: AUC (0 to 24 hrs) in F344 rat blood assessed as total compound-derived radioactivity per gram of tissue at 5 mg/kg, iv administered as single bolus dose […]; set-up: time < 24 hr, dose 5 mg/kg, route intravenous; details: in vivo; procedure, shortened: as §3
[7] = tested on: Kidney; assay: AUC (0 to 24 hrs) in F344 rat kidney assessed as total compound-derived radioactivity per gram of tissue at 5 mg/kg, iv administered as single bolus dose […]; set-up: time < 24 hr, dose 5 mg/kg, route intravenous; details: in vivo; procedure, shortened: as §3
[8] = tested on: Blood; assay: Tmax in F344 rat blood assessed as total compound-derived radioactivity at 5 mg/kg, iv administered as single bolus dose […]; set-up: dose 5 mg/kg, route intravenous; details: in vivo; procedure, shortened: as §2
[9] = tested on: Lung; assay: Tmax in F344 rat lung assessed as total compound-derived radioactivity at 5 mg/kg, iv administered as single bolus dose […]; set-up: dose 5 mg/kg, route intravenous; details: in vivo; procedure, shortened: as §2
[10] = tested on: Liver; assay: Cmax in F344 rat liver assessed as total compound-derived radioactivity per gram of tissue at 5 mg/kg, iv administered as single bolus dose […]; set-up: dose 5 mg/kg, route intravenous; details: in vivo; procedure, shortened: as §3
[11] = tested on: Spleen; assay: AUC (0 to 24 hrs) in F344 rat spleen at 5 mg/kg, iv administered as single bolus dose; set-up: time < 24 hr, dose 5 mg/kg, route intravenous; details: in vivo
Procedure, shortened: (§4)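 Male F344 rats, 10–11 weeks, 223.6–243.8 g, given one IV dose of [¹⁴C]anidulafungin, 5 mg/kg, over about 5 min. Tissues and blood sampled at 0.083–72 h (n = 3 rats per time). Parent drug measured by HPLC; LLOQ/ULOQ were 20/5,120 ng/ml for plasma and 220/56,320 ng/g for tissue. Noncompartmental parameters taken from the composite mean profile.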

[12] = Tmax in F344 rat lung at 5 mg/kg, iv administered as single bolus dose by HPLC method; set-up: dose 5 mg/kg, route intravenous
Procedure, shortened: (§5)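 F344 males, 10 to 11 weeks old and 223.6 to 243.8 g, got a single 5 mg/kg iv dose of [14C]anidulafungin over about 5 min. Plasma and tissues were collected predose and at 0.083 to 72 h, n = 3 per time point. Parent drug was quantified by HPLC-UV, with LLOQ/ULOQ of 20/5,120 ng/ml in plasma and 220/56,320 ng/g in tissue. Noncompartmental parameters came from a composite mean concentration-time profile.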

[13] = Tmax in F344 rat kidney at 5 mg/kg, iv administered as single bolus dose by HPLC method; set-up: dose 5 mg/kg, route intravenous; procedure, shortened: as §5
[14] = Tmax in F344 rat plasma at 5 mg/kg, iv administered as single bolus dose by HPLC method; set-up: dose 5 mg/kg, route intravenous; procedure, shortened: as §5
[15] = Cmax in F344 rat kidney at 5 mg/kg, iv administered as single bolus dose after 30 min by HPLC method; set-up: dose 5 mg/kg, route intravenous; procedure, shortened: as §4
[16] = Cmax in F344 rat lung at 5 mg/kg, iv administered as single bolus dose after 5 min by HPLC method; set-up: dose 5 mg/kg, route intravenous; procedure, shortened: as §4
[17] = tested on: Liver; assay: Drug level in Long Evans rat liver assessed as low disposition of radioactivity per gram of tissue at 5 mg/kg, iv administered as single bolus dose measured 6 hrs postdose by autoradiography; set-up: dose 5 mg/kg, route intravenous; details: in vivo; procedure, shortened: as §1
[18] = tested on: Muscle tissue; assay: AUC (0 to infinity) in F344 rat muscle at 5 mg/kg, iv administered as single bolus dose; set-up: dose 5 mg/kg, route intravenous, time infinity; details: in vivo; procedure, shortened: as §4
[19] = tested on: Liver; assay: Drug level in Long Evans rat liver assessed as high disposition of radioactivity per gram of tissue at 5 mg/kg, iv administered as single bolus dose measured 12 hrs postdose by autoradiography; set-up: dose 5 mg/kg, route intravenous; details: in vivo; procedure, shortened: as §1
[20] = tested on: Kidney; assay: Drug level in Long Evans rat kidney assessed as high disposition of radioactivity per gram of tissue at 5 mg/kg, iv administered as single bolus dose measured 24 hrs postdose by autoradiography; set-up: dose 5 mg/kg, route intravenous; details: in vivo; procedure, shortened: as §1
[21] = tested on: Liver; assay: Drug level in Long Evans rat liver assessed as low disposition of radioactivity per gram of tissue at 5 mg/kg, iv administered as single bolus dose measured 72 hrs postdose by autoradiography; set-up: dose 5 mg/kg, route intravenous; details: in vivo; procedure, shortened: as §1
[22] = tested on: Kidney; assay: Drug level in Long Evans rat kidney assessed as high disposition of radioactivity per gram of tissue at 5 mg/kg, iv administered as single bolus dose measured 72 hrs postdose by autoradiography; set-up: dose 5 mg/kg, route intravenous; details: in vivo; procedure, shortened: as §1
[23] = tested on: Blood; assay: Drug level in Long Evans rat blood assessed as radioactivity per gram of tissue at 5 mg/kg, iv administered as single bolus dose measured 72 hrs postdose by autoradiography; set-up: dose 5 mg/kg, route intravenous; details: in vivo; procedure, shortened: as §1
[24] = Drug level in Long Evans rat eye assessed as radioactivity per gram of tissue at 5 mg/kg, iv administered as single bolus dose measured 72 hrs postdose by autoradiography; set-up: dose 5 mg/kg, route intravenous; details: in vivo; procedure, shortened: as §1
[25] = tested on: Liver; assay: Drug level in Long Evans rat liver assessed as high disposition of radioactivity per gram of tissue at 5 mg/kg, iv administered as single bolus dose measured 168 hrs postdose by autoradiography; set-up: dose 5 mg/kg, route intravenous; details: in vivo; procedure, shortened: as §1
[26] = tested on: Liver; assay: Drug level in Long Evans rat liver assessed as low disposition of radioactivity per gram of tissue at 5 mg/kg, iv administered as single bolus dose measured 168 hrs postdose by autoradiography; set-up: dose 5 mg/kg, route intravenous; details: in vivo; procedure, shortened: as §1
[27] = tested on: Lung; assay: Drug level in Long Evans rat lung assessed as radioactivity per gram of tissue at 5 mg/kg, iv administered as single bolus dose measured 168 hrs postdose by autoradiography; set-up: dose 5 mg/kg, route intravenous; details: in vivo; procedure, shortened: as §1
[28] = Drug level in Long Evans rat eye assessed as radioactivity per gram of tissue at 5 mg/kg, iv administered as single bolus dose measured 168 hrs postdose by autoradiography; set-up: dose 5 mg/kg, route intravenous; details: in vivo; procedure, shortened: as §1
[29] = tested on: Rattus norvegicus; assay: Volume of distribution in F344 rat assessed as total compound-derived radioactivity at 5 mg/kg, iv administered as single bolus dose; set-up: dose 5 mg/kg, route intravenous; details: in vivo; procedure, shortened: as §2

Q: Which Drug uptake [1] does the source give for `CCCCCOc1ccc(-c2ccc(-c3ccc([14C](=O)N[C@H]4C[C@@H](O)[C@@H](O)NC(=O)[C@@H]5[C@@H](O)[C@@H](C)CN5C(=O)[C@H]([C@@H](C)O)NC(=O)[C@H]([C@H](O)[C@@H](O)c5ccc(O)cc5)NC(=O)[C@@H]5C[C@@H](O)CN5C(=O)[C@H]([C@@H](C)O)NC4=O)cc3)cc2)cc1` [14C-ANIDULAFUNGIN] here?
A: 9.18 ugequiv

Q: And the Drug uptake [2]?
A: 22.31 ugequiv

Q: What about the t1/2 [3] of the same molecule?
A: 42.2 h

Q: And the AUC [4]?
A: 326.92 ugequiv.hr/g

Q: What about the AUC [5] of the same molecule?
A: 1341.95 ugequiv.hr/g

Q: What about the AUC [6] of the same molecule?
A: 203.14 ugequiv.hr/g

Q: And the AUC [7]?
A: 920.18 ugequiv.hr/g

Q: And the Tmax [8]?
A: 4.98 min

Q: What about the Tmax [9] of the same molecule?
A: 4.98 min

Q: What about the Cmax [10] of the same molecule?
A: 24.28 ugequiv/g

Q: And the AUC [11]?
A: 490.36 µg·h/g

Q: And the Tmax [12]?
A: 4.98 min

Q: And the Tmax [13]?
A: 30 min

Q: What about the Tmax [14] of the same molecule?
A: 4.98 min

Q: What about the Cmax [15] of the same molecule?
A: 16100 ng/g

Q: What about the Cmax [16] of the same molecule?
A: 31100 ng/g

Q: And the Drug uptake [17]?
A: 17.68 ugequiv

Q: What about the AUC [18] of the same molecule?
A: 57.35 µg·h/g

Q: And the Drug uptake [19]?
A: 25.01 ugequiv

Q: What about the Drug uptake [20] of the same molecule?
A: 12.57 ugequiv

Q: And the Drug uptake [21]?
A: 7.22 ugequiv

Q: What about the Drug uptake [22] of the same molecule?
A: 7.32 ugequiv

Q: And the Drug uptake [23]?
A: 0.85 ugequiv

Q: And the Drug uptake [24]?
A: 0.72 ugequiv

Q: And the Drug uptake [25]?
A: 4.27 ugequiv

Q: And the Drug uptake [26]?
A: 1.83 ugequiv

Q: And the Drug uptake [27]?
A: 0.96 ugequiv

Q: And the Drug uptake [28]?
A: 0.6 ugequiv

Q: And the Vd [29]?
A: 0.2 L/kg
